From ChEMBL document CHEMBL1177728, “Discovery and optimization of boronic acid based inhibitors of autotaxin” (J Med Chem, 2010)

Key:
Autotaxin [1] = biological target: T1, Autotaxin (Homo sapiens, UniProt Q13822); experiment: Inhibition of 6x-histidine-tagged human recombinant ATX expressed in HEK293 cells assessed as lysophosphatidulcholine release; assay type: cell-based
In short: (§1)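 LPC (18:1) choline release: ATX (~40 nM) secreted by transfected HEK293 cells into serum-free medium, TALON-purified, in 50 mM Tris-HCl pH 7.4 with 0.01% Triton X-100. Substrate added as 80 μM LPC with 10 mM MgCl2 and CaCl2, 3 h at 37 C.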

Autotaxin [2] = biological target: T1, Autotaxin; experiment: Inhibition of 6x-histidine-tagged human recombinant ATX expressed in HEK293 cells assessed as residual activity using bisP-nitrophenyl phosphate as a substrate; values are per cent of control
Autotaxin [3] = biological target: T1, Autotaxin; experiment: Inhibition of 6x-histidine-tagged human recombinant ATX expressed in HEK293 cells using bisP-nitrophenyl phosphate as a substrate; assay type: cell-based
Autotaxin [4] = biological target: T1, Autotaxin; experiment: Inhibition of 6x-histidine-tagged human recombinant ATX expressed in HEK293 cells assessed as residual enzyme activity by lysophosphatidulcholine release assay; assay type: cell-based
In short: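 Residual activity in the LPC (18:1) choline release assay with purified His-tagged ATX (~40 nM), pH 7.4 Tris with 0.01% Triton X-100, 3 h at 37 C. Inhibitor titrated at 10 concentrations, 0.01–30 μM. Choline detected at 405 nm via choline oxidase/HRP/ABTS.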

Autotaxin [5] = biological target: T1, Autotaxin; experiment: Inhibition of 6x-histidine-tagged human recombinant ATX expressed in HEK293 cells using bisP-nitrophenyl phosphate as a substrate at 5 uM; assay type: cell-based
In short: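 bis-pNPP hydrolysis by purified His-tagged ATX (~40 nM) in Tris-buffered saline pH 7.8 with fatty-acid-free BSA 0.2 mg/mL. Bis-pNPP added as 2 mM stock, 3 h at room temperature. p-Nitrophenol read at 405 nm, corrected by 0 h absorbance. IC50 from 10 concentrations (0.025–100 μM); inhibition at 5 μM final; three independent experiments.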

Autotaxin [6] = biological target: T1, Autotaxin; experiment: Inhibition of 6x-histidine-tagged human recombinant ATX expressed in HEK293 cells at 5 uM by CPF assay; assay type: cell-based
In short: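 FRET substrate CPF4 at 2 μM with purified His-tagged ATX (~40 nM), run as the bis-pNPP format (pH 7.8 Tris-buffered saline, BSA-FAF, 3 h at room temperature). Fluorescence excited at 355 nm, emission 460 and 520 nm. Inhibitor at 5 μM final.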

Autotaxin [7] = biological target: T1, Autotaxin; experiment: Inhibition of 6x-histidine-tagged human recombinant ATX expressed in HEK293 cells assessed as lysophosphatidulcholine release at 5 uM; assay type: cell-based
In short: as §1, with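 “C. Choline read at 405 nm by choline oxidase/HRP/ABTS with compound-absorbance correction. IC50 over 10 concentrations (0.01–30 μM); inhibition at 5 μM final.” for “C.”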

COc1cc(/C=C2\SC(=O)N(Cc3ccc(C(C)(C)C)cc3)C2=O)ccc1OCc1ccc(C(=O)O)cc1
IC50 (Autotaxin [1]): 13.6 µM
residual activity (Autotaxin [2]): 33%
IC50 (Autotaxin [3]; read-out: IC50): 18.2 µM
Activity (Autotaxin [4]): 27%

COc1cc(/C=C2\SC(=O)N(Cc3ccc(F)cc3)C2=O)ccc1OCc1cccc(C(=O)O)c1
IC50 (Autotaxin [1]): 2.05 µM
Activity (Autotaxin [4]): 42%

COc1cc(/C=C2\SC(=O)N(Cc3ccc(F)cc3)C2=O)ccc1OCc1ccccc1
residual activity (Autotaxin [2]): 12%
IC50 (Autotaxin [3]; read-out: IC50): 5.87 µM

CC(C)(C)c1ccc(CN2C(=O)S/C(=C\c3ccccc3)C2=O)cc1
IC50 (Autotaxin [3]; hek293): Not Active

COc1cc(/C=C2\SC(=O)N(Cc3ccc([N+](=O)[O-])cc3)C2=O)ccc1OCc1ccccc1
IC50 (Autotaxin [3]; read-out: IC50): > 100 µM

COc1cc(/C=C2\SC(=O)N(Cc3ccccc3)C2=O)ccc1OCc1ccc(C(=O)O)cc1
IC50 (Autotaxin [1]): 2.9 µM
residual activity (Autotaxin [2]): 9%
IC50 (Autotaxin [3]; read-out: IC50): 0.248 µM
Activity (Autotaxin [4]): 29%

COc1cc(/C=C2\SC(=O)N(Cc3ccccc3)C2=O)ccc1OCc1ccccc1
IC50 (Autotaxin [3]; read-out: IC50): 100 µM

CC(C)(C)c1ccc(CN2C(=O)S/C(=C\c3ccc(OCc4ccccc4)cc3)C2=O)cc1
IC50 (Autotaxin [3]; read-out: IC50): > 100 µM

O=C1S/C(=C\c2ccc(OCc3ccccc3)cc2)C(=O)N1Cc1ccc([N+](=O)[O-])cc1
IC50 (Autotaxin [3]; read-out: IC50): > 100 µM

CC(C)Cc1ccc(-c2n[nH]c3c2C(c2ccc(N(C)C)cc2)C(C#N)=C(N)O3)cc1 (stereo not drawn)
inhibition (Autotaxin [5]): 87%
IC50 (Autotaxin [3]; read-out: IC50): 0.046 µM
inhibition (Autotaxin [6]): 77%

COC(=O)c1ccc(COc2ccc(/C=C3\SC(=O)N(Cc4ccc([N+](=O)[O-])cc4)C3=O)cc2OC)cc1
residual activity (Autotaxin [2]): 31%
IC50 (Autotaxin [3]; read-out: IC50): 60.9 µM

O=C1S/C(=C\c2ccccc2)C(=O)N1Cc1ccc([N+](=O)[O-])cc1
IC50 (Autotaxin [3]; hek293): Not Active

O=C1S/C(=C\c2cccc(OCc3ccccc3B(O)O)c2)C(=O)N1Cc1ccc(F)cc1
IC50 (Autotaxin [1]): > 5 µM
inhibition (Autotaxin [7]): 11%

O=C(CSc1nc2ccc(N3C(=O)c4ccccc4C3=O)cc2s1)Nc1cccc(Cl)c1
inhibition (Autotaxin [5]): 71%
IC50 (Autotaxin [3]; read-out: IC50): 0.261 µM
inhibition (Autotaxin [6]): 66%

O=C(O)c1cccc(COc2ccc(/C=C3\SC(=O)N(Cc4ccc(F)cc4)C3=O)cc2)c1
IC50 (Autotaxin [1]): 1.07 µM
Activity (Autotaxin [4]): 7%

COc1cc(/C=C2\SC(=O)N(Cc3ccc(C(C)(C)C)cc3)C2=O)ccc1OCc1ccccc1
IC50 (Autotaxin [3]; hek293): Not Active

COC(=O)c1ccc(COc2ccc(/C=C3\SC(=O)N(Cc4ccc(C(C)(C)C)cc4)C3=O)cc2OC)cc1
IC50 (Autotaxin [3]; read-out: IC50): > 100 µM

O=C1S/C(=C\c2ccc(OCc3ccccc3B(O)O)cc2)C(=O)N1Cc1ccc(F)cc1
IC50 (Autotaxin [1]): > 5 µM
inhibition (Autotaxin [7]): 36%

O=C1S/C(=C\c2ccc(OCc3ccccc3)cc2)C(=O)N1Cc1ccccc1
residual activity (Autotaxin [2]): 32%
IC50 (Autotaxin [3]; read-out: IC50): 2.69 µM

COc1cc(/C=C2\SC(=O)N(Cc3ccc(Cl)cc3)C2=O)ccc1OCc1ccncc1
inhibition (Autotaxin [5]): 83%
IC50 (Autotaxin [3]; read-out: IC50): 0.068 µM
inhibition (Autotaxin [6]): 85%

O=C1S/C(=C\c2cccc(OCc3ccc(B(O)O)cc3)c2)C(=O)N1Cc1ccc(F)cc1
IC50 (Autotaxin [1]): 0.0296 µM
inhibition (Autotaxin [7]): 100%

CCOc1cc(/C=C2\SC(=O)N(Cc3ccccc3)C2=O)ccc1OCc1ccc(C(=O)O)cc1
inhibition (Autotaxin [5]): 92%
IC50 (Autotaxin [3]; read-out: IC50): 0.161 µM
inhibition (Autotaxin [6]): 89%

O=C1S/C(=C\c2ccccc2)C(=O)N1Cc1ccccc1
IC50 (Autotaxin [3]; read-out: IC50): > 100 µM

COc1cc(/C=C2\SC(=O)N(Cc3ccccc3C#N)C2=O)ccc1OCc1ccc(C(=O)O)cc1
inhibition (Autotaxin [7]): 17%

O=C1S/C(=C\c2ccc(OCc3ccccc3)cc2)C(=O)N1Cc1ccc(F)cc1
residual activity (Autotaxin [2]): 37%
IC50 (Autotaxin [3]; read-out: IC50): 0.7 µM

O=C1S/C(=C\c2ccccc2)C(=O)N1Cc1ccc(F)cc1
IC50 (Autotaxin [3]; read-out: IC50): > 100 µM

COc1cc(/C=C2\SC(=O)N(Cc3cccc(C#N)c3)C2=O)ccc1OCc1ccc(C(=O)O)cc1
inhibition (Autotaxin [7]): 44%

CCCCCCCC/C=C\CCCCCCCC(=O)OC[C@@H](O)COP(=O)(O)O
inhibition (Autotaxin [5]): 80%
residual activity (Autotaxin [2]): 39%
inhibition (Autotaxin [6]): 67%

O=C1S/C(=C\c2cccc(OCc3cccc(B(O)O)c3)c2)C(=O)N1Cc1ccc(F)cc1
IC50 (Autotaxin [1]): 0.0119 µM
inhibition (Autotaxin [7]): 100%

COc1cc(/C=C2\SC(=O)N(Cc3ccc(OC(F)(F)F)cc3)C2=O)ccc1OCc1ccc(C(=O)O)cc1
inhibition (Autotaxin [7]): 12%

COc1cc(/C=C2\SC(=O)N(Cc3cccc(F)c3)C2=O)ccc1OCc1ccc(C(=O)O)cc1
inhibition (Autotaxin [7]): 64%

COC(=O)c1ccc(COc2ccc(/C=C3\SC(=O)N(Cc4ccccc4)C3=O)cc2OC)cc1
residual activity (Autotaxin [2]): 24%
IC50 (Autotaxin [3]; read-out: IC50): 2.69 µM

Cn1c(=O)n(C)c2cc(/C=C3\SC(=O)N(Cc4ccccc4)C3=O)ccc21
inhibition (Autotaxin [5]): 75%
IC50 (Autotaxin [3]; read-out: IC50): 0.111 µM
inhibition (Autotaxin [6]): 55%

COc1cc(/C=C2\SC(=O)N(Cc3ccccc3Cl)C2=O)ccc1OCc1ccc(C(=O)O)cc1
inhibition (Autotaxin [7]): 57%

COc1cc(/C=C2\SC(=O)N(Cc3ccccc3Br)C2=O)ccc1OCc1ccc(C(=O)O)cc1
inhibition (Autotaxin [7]): 72%

COc1cc(/C=C2\SC(=O)N(Cc3ccc(Br)cc3)C2=O)ccc1OCc1ccc(C(=O)O)cc1
inhibition (Autotaxin [7]): 23%

COC(=O)c1ccc(COc2ccc(/C=C3\SC(=O)N(Cc4ccc(F)cc4)C3=O)cc2OC)cc1
IC50 (Autotaxin [3]; read-out: IC50): > 100 µM

COc1cc(/C=C2\SC(=O)N(CC(=O)c3ccc(Br)cc3)C2=O)ccc1OCc1ccc(C(=O)O)cc1
inhibition (Autotaxin [7]): 23%

O=C1S/C(=C\c2ccc(OCc3cccc(B(O)O)c3)cc2)C(=O)N1Cc1ccc(F)cc1
IC50 (Autotaxin [1]): 0.0283 µM
inhibition (Autotaxin [7]): 99%

COc1cc(/C=C2\SC(=O)N(Cc3ccc([N+](=O)[O-])cc3)C2=O)ccc1OCc1ccc(C(=O)O)cc1
IC50 (Autotaxin [1]): > 5 µM
residual activity (Autotaxin [2]): 33%
IC50 (Autotaxin [3]; read-out: IC50): 0.442 µM
Activity (Autotaxin [4]): 56%

O=C(O)c1ccc(COc2ccc(/C=C3\SC(=O)N(Cc4ccc(F)cc4)C3=O)cc2)cc1
IC50 (Autotaxin [1]): 1.63 µM
Activity (Autotaxin [4]): 40%

COc1cc(/C=C2\SC(=O)N(Cc3ccc(C(F)(F)F)cc3)C2=O)ccc1OCc1ccc(C(=O)O)cc1
inhibition (Autotaxin [7]): 32%

COc1cc(/C=C2\SC(=O)N(Cc3ccc(F)cc3)C2=O)ccc1OCc1ccc(C(=O)O)cc1
IC50 (Autotaxin [1]): 2.5 µM
inhibition (Autotaxin [5]): 91%
residual activity (Autotaxin [2]): 10%
IC50 (Autotaxin [3]; read-out: IC50): 0.056 µM
inhibition (Autotaxin [7]): 55%
inhibition (Autotaxin [6]): 85%
Activity (Autotaxin [4]): 35%
